Experimental data from different studies.
Read-out: metabolic stability
Species: human

`Cc1[nH]c(C)c(S(=O)(=O)Nc2ccc(S(=O)(=O)F)c(Cl)c2)c1C(=O)N1CCC(F)(F)C1` gave a half-life of 22 min (liver microsomes).
`O=c1[nH]c2ccccc2n1C1CCN(CCCC(c2ccc(F)cc2)c2ccc(F)cc2)CC1` has a half-life of 201 min (liver microsomes; 100 ng/mL).
`CC(c1cncnc1)n1c(=S)[nH]c2ccc(Cl)cc2c1=O` (stereo not shown) has a half-life of over 186 min (liver microsomes; 1 µM; pH 7.4).
`CC(C)CC(=O)OC[C@H]1O[C@@](C#N)(c2ccc3c(N)ncnn23)[C@H](O)[C@@H]1O` gave a half-life of under 4.36 min (hepatocytes).
For `CC(=O)c1c(C)c2cnc(Nc3ccc(C4CCN(CCS(C)(=O)=O)CC4)cn3)nc2n(C2CCCC2)c1=O`, the half-life was 85.6 min (liver S9).
`C[C@]12CC[C@H]3[C@@H](CCC4=CC(=O)CC[C@@]43C)[C@@H]1CC[C@@H]2O` has a half-life of 21.7 min (liver microsomes).
`Cc1[nH]c(C)c(S(=O)(=O)Nc2ccc(S(F)(F)(F)(F)F)cc2)c1C(=O)N1CCC(F)(F)C1` gave a half-life of 26.3 min (liver microsomes).
With `O=c1c2cc(Cl)c(CO)cc2[nH]c(=S)n1Cc1cncnc1` the half-life was 71.8 min (liver microsomes; 1 µM; pH 7.4).
`Cc1ncc2n1-c1ccc(Cl)cc1C(c1ccccc1F)=NC2` has a half-life of 92.6 min (hepatocytes).
For `C#Cc1nc(C(=O)N2CCC(NC(=O)c3cnc(-c4ccccc4)s3)(c3nc4ccccc4n3C)CC2)cs1`, the half-life was about 20 min (liver microsomes).
